{"source": "ChEMBL document CHEMBL5608236", "about": "“A Photoactivatable Version of Ivabradine Enables Light-Induced Block of HCN Current In Vivo” (J Med Chem, 2024)", "key": {"[1]": {"system": "HEK-293T", "experiment": "Cytotoxicity against human HEK-293T cells assessed as reduction in cell viability at 100 uM incubated upto 48 hrs by live/dead TM red staining based fluorescent microscopic analysis", "type": "toxicity", "procedure,_shortened": "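HEK293T cells in DMEM high-glucose with 10% FBS and 1% PenStrep, treated at 80-90% confluency with 100 μM compound added to growth medium; untreated and 0.5% DMSO controls, heat-killed (60 °C, 20 min) positive control. After 8, 16, 24 or 48 h, cells detached, stained with LIVE-DEAD NearIF in PBS, imaged at 640 nm excitation; dead cells counted in three random quadrants per triplicate.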"}, "[2]": {"biological_target": "T1, Potassium/sodium hyperpolarization-activated cyclic nucleotide-gated channel 1 (Homo sapiens) (UniProt O60741)", "T1 sequence (whole entry)": "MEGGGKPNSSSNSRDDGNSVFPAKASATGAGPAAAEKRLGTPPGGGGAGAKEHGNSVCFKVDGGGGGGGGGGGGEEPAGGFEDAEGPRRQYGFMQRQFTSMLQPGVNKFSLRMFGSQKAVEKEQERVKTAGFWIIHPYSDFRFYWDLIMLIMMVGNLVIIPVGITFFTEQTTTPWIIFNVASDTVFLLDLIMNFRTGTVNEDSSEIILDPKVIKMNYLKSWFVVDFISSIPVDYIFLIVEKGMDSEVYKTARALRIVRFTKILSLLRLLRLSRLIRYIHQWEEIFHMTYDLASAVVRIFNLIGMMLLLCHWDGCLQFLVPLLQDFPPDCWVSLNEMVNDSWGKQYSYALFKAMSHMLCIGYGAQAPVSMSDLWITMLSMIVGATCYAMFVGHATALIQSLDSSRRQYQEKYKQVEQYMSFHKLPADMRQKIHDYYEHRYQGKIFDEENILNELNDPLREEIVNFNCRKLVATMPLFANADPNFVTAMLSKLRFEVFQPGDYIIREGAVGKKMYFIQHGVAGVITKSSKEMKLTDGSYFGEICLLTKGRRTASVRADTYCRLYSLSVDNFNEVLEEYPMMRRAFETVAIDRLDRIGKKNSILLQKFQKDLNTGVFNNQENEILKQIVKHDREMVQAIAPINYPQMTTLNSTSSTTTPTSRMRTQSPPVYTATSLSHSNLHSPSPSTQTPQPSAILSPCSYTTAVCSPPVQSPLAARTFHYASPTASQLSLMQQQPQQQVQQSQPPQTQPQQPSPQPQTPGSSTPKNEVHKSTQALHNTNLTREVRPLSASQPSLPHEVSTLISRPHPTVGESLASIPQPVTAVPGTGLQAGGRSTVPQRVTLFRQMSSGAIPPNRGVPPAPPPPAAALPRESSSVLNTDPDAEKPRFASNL", "experiment": "Inhibition of RFP-fused human HCN1 transfected in HEK-293T cells at 100 uM at holding potential of -110 mV under dark condition by whole cell patch clamp electrophysiology", "type": "cell-based", "procedure,_shortened": "(§1)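 RFP-hHCN1 transiently expressed in HEK293T; whole-cell patch clamp at room temperature, 5 kHz sampling, 1 kHz filter. Steps to -110 mV (1.8 s) and +5 mV (0.5 s) every 5.5 s from -20 mV holding. Compound added to extracellular solution by perfusion, either in the dark, pre-illuminated (395 nm 0.5 mW/mm2, or 440 nm 1 mW/mm2 for 1 min) or illuminated during perfusion. Fractional block = current reduction/control current; mean ± SEM.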"}, "[3]": {"biological_target": "T1, Potassium/sodium hyperpolarization-activated cyclic nucleotide-gated channel 1 (Homo sapiens)", "experiment": "Inhibition of RFP-fused human HCN1 transfected in HEK-293T cells at 100 uM at holding potential of -110 mV under UV light exposure by whole cell patch clamp electrophysiology", "type": "cell-based", "procedure,_shortened": "as §1"}, "[4]": {"system": "Neuron", "experiment": "Inhibition of HCN in mouse brain neuron assessed as reduction of hyperpolarization-activated current (Ih) at 100 uM at holding potential of -70 to -120 mV with UV light irradiation at 365 nm by whole cell patch clamp electrophysiology", "type": "tissue-based", "procedure,_shortened": "(§2)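 Dendritic whole-cell recordings on L5 neurons of medial prefrontal cortex in acute slices from male mice (2-3 months), aCSF at 32-34 °C with D-APV, DNQX, CGP and gabazine. Ih evoked by steps to -120 mV (1.8 s) then +5 mV (0.15 s) from -70 mV holding. Compound bath-perfused at 30 or 100 μM with 365 nm illumination of the slice (23.5 mW); steady-state current compared before and at full effect; paired t-test.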"}, "[5]": {"biological_target": "T1, Potassium/sodium hyperpolarization-activated cyclic nucleotide-gated channel 1 (Homo sapiens)", "experiment": "Inhibition of RFP-fused human HCN1 transfected in HEK-293T cells at 30 uM at holding potential of -110 mV with 0.5 mW/mm2 of UV light irradiation exposure at 395 nm by whole cell patch clamp electrophysiology", "type": "cell-based", "procedure,_shortened": "as §1"}, "[6]": {"biological_target": "T1, Potassium/sodium hyperpolarization-activated cyclic nucleotide-gated channel 1 (Homo sapiens)", "experiment": "Inhibition of RFP-fused human HCN1 transfected in HEK-293T cells at 30 uM at holding potential of -110 mV pre-exposed with 0.5 mW/mm2 of UV light irradiation at 395 nm by whole cell patch clamp electrophysiology", "type": "cell-based", "procedure,_shortened": "as §1"}, "[7]": {"biological_target": "T1, Potassium/sodium hyperpolarization-activated cyclic nucleotide-gated channel 1 (Homo sapiens)", "experiment": "Inhibition of RFP-fused human HCN1 transfected in HEK-293T cells at 100 uM at holding potential of -110 mV with 1 mW/mm2 of blue light irradiation exposure at 440 nm by whole cell patch clamp electrophysiology relative to IVA", "type": "cell-based", "procedure,_shortened": "as §1"}, "[8]": {"biological_target": "T1, Potassium/sodium hyperpolarization-activated cyclic nucleotide-gated channel 1 (Homo sapiens)", "experiment": "Inhibition of RFP-fused human HCN1 transfected in HEK-293T cells at 30 uM at holding potential of -110 mV with 1 mW/mm2 of blue light irradiation exposure at 440 nm by whole cell patch clamp electrophysiology relative to IVA", "type": "cell-based", "procedure,_shortened": "as §1"}, "[9]": {"system": "Neuron", "experiment": "Inhibition of HCN in mouse brain neuron assessed as reduction of hyperpolarization-activated current (Ih) at 30 to 100 uM at holding potential of -70 to -120 mV with UV light irradiation at 365 nm by whole cell patch clamp electrophysiology", "type": "tissue-based", "settings": "dose 30-100 µM", "procedure,_shortened": "as §2"}, "[10]": {"biological_target": "T1, Potassium/sodium hyperpolarization-activated cyclic nucleotide-gated channel 1 (Homo sapiens)", "experiment": "Inhibition of RFP-fused human HCN1 transfected in HEK-293T cells at 30 uM at holding potential of -110 mV pre-exposed with 0.5 mW/mm2 of UV light irradiation at 395 nm by whole cell patch clamp electrophysiology relative to IVA", "type": "cell-based", "procedure,_shortened": "as §1"}, "[11]": {"biological_target": "T1, Potassium/sodium hyperpolarization-activated cyclic nucleotide-gated channel 1 (Homo sapiens)", "experiment": "Inhibition of RFP-fused human HCN1 transfected in HEK-293T cells at 100 uM at holding potential of -110 mV pre-exposed with 1 mW/mm2 of blue light irradiation at 440 nm by whole cell patch clamp electrophysiology relative to IVA", "type": "cell-based", "procedure,_shortened": "as §1"}, "[12]": {"biological_target": "T1, Potassium/sodium hyperpolarization-activated cyclic nucleotide-gated channel 1 (Homo sapiens)", "experiment": "Inhibition of RFP-fused human HCN1 transfected in HEK-293T cells at 30 uM at holding potential of -110 mV with 0.5 mW/mm2 of UV light irradiation exposure at 395 nm by whole cell patch clamp electrophysiology relative to IVA", "type": "cell-based", "procedure,_shortened": "as §1"}, "[13]": {"experiment": "Fluorescence property of compound in HEPES buffer at pH 7.4 assessed as quantum yield at 1.5 mM under irradiation with 440 nm light by UV-Visible spectra analysis", "type": "physicochemical", "settings": "pH 7.4, 1500 µM"}, "[14]": {"experiment": "In vivo inhibition of HCN4 in Zebrafish larvae assessed as reduction in heart rate at 1 mM administered at 48 hpf along with 2 mW/mm2 of blue light irradiation exposure at 436 nm measured upto 60 mins (reference value: 80 +/- 1 %)", "type": "functional, Danio rerio"}, "[15]": {"experiment": "Stability in human plasma at 40 mM incubated upto 24 hrs by UV-HPLC analysis", "type": "ADME, cell-free", "settings": "1000 µM, in the assay text read “1 mM” for “40 mM”", "procedure,_shortened": "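A 40 mM stock was added to human plasma (10 into 390 parts) and incubated at 37 °C for 24 h, in duplicate. At time points, aliquots were quenched in 3 volumes of cold acetonitrile, centrifuged at 4 °C for 10 min, filtered and analysed by HPLC-UV (C18, TFA water/acetonitrile gradient, detection at 280 nm).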"}, "[16]": {"experiment": "Fluorescence property of compound in HEPES buffer at pH 7.4 assessed as quantum yield at 1.5 mM under irradiation with 395 nm light by UV-Visible spectra analysis", "type": "physicochemical", "settings": "pH 7.4, 1500 µM"}, "[17]": {"experiment": "Fluorescence property of compound in HEPES buffer at pH 7.4 assessed as quantum yield at 1.5 mM under irradiation with 365 nm light by UV-Visible spectra analysis", "type": "physicochemical", "settings": "pH 7.4, 1500 µM"}, "[18]": {"experiment": "Solubility of compound in HEPES buffer at pH 7.4 by UV-Visible spectra analysis", "type": "physicochemical"}, "[19]": {"experiment": "In vivo inhibition of HCN4 in Zebrafish larvae assessed as reduction in heart rate at 1 mM administered at 48 hpf along with 0.5 mW/mm2 of UV light irradiation exposure at 365 nm measured upto 60 mins (reference value: 84 +/- 1 %)", "type": "functional, Danio rerio"}, "[20]": {"experiment": "Drug accumulation in human HEK-293T cells transfected with RFP-fused human HCN1 assessed as increase in fluorescent signal at 30 uM measured for 25 mins by fluorescent microscopic analysis", "type": "ADME, cell-based", "procedure,_shortened": "(§3)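 HEK293T cells incubated with 30 μM compound in buffer for 15 min, or perfused for 5 min. Intracellular autofluorescence (excitation 405 nm, emission 518 nm) imaged by fluorescence microscopy, with images taken during 10 min of washout.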"}, "[21]": {"experiment": "Drug accumulation in human HEK-293T cells transfected with RFP-fused human HCN1 assessed as increase in fluorescent signal at 30 uM incubated for 15 mins by fluorescent microscopic analysis", "type": "ADME, cell-based", "settings": "0.25 h", "procedure,_shortened": "as §3"}, "[22]": {"system": "Neuron", "experiment": "Inhibition of HCN in mouse brain neuron assessed as reduction of hyperpolarization-activated current (Ih) at 30 uM at holding potential of -70 to -120 mV with UV light irradiation at 365 nm by whole cell patch clamp electrophysiology", "type": "tissue-based", "procedure,_shortened": "as §2"}}, "note": "The source made the active and inactive calls. The calls are words filed in the database; no cut-off is given here.", "data": [{"smiles": "OCc1ccc2ccc(O)c(Br)c2n1", "values": [{"measurement": "Activity", "setting": "[1]", "result": "Non-Toxic"}, {"measurement": "inhibition", "setting": "[2]", "result": "inactive"}, {"measurement": "inhibition", "setting": "[3]", "result": "inactive"}, {"measurement": "inhibition", "setting": "[4]", "result": "inactive"}]}, {"smiles": "COc1cc2c(cc1OC)CC(=O)N(CCC[N+](C)(Cc1ccc3ccc(O)c(Br)c3n1)C[C@H]1Cc3cc(OC)c(OC)cc31)CC2", "note": "(stereo not given in full)", "values": [{"measurement": "inhibition", "setting": "[5]", "result": "Active"}, {"measurement": "inhibition", "setting": "[6]", "result": "Active"}, {"measurement": "inhibition", "setting": "[7]", "result": 85, "unit": "%"}, {"measurement": "inhibition", "setting": "[2]", "result": "inactive"}, {"measurement": "inhibition", "setting": "[8]", "result": 65, "unit": "%"}, {"measurement": "inhibition", "setting": "[9]", "result": "Active"}, {"measurement": "inhibition", "setting": "[10]", "result": 95, "unit": "%"}, {"measurement": "inhibition", "setting": "[11]", "result": 85, "unit": "%"}, {"measurement": "inhibition", "setting": "[12]", "result": 85, "unit": "%"}]}, {"smiles": "COc1cc2c(cc1OC)CC(=O)N(CCC[N+](C)(Cc1ccc3ccc(O)c(Br)c3n1)C[C@H]1Cc3cc(OC)c(OC)cc31)CC2.[OH-]", "note": "(stereo not given in full)", "values": [{"measurement": "Activity", "setting": "[13]", "result": 0.062}, {"measurement": "inhibition (INH)", "setting": "[14]", "result": 51, "unit": "%"}, {"measurement": "Stability", "setting": "[15]", "result": "Stable"}, {"measurement": "Activity", "setting": "[16]", "result": 0.034}, {"measurement": "Activity", "setting": "[17]", "result": 0.073}, {"measurement": "solubility", "setting": "[18]", "result": 430, "unit": "µM"}, {"measurement": "inhibition (INH)", "setting": "[19]", "result": 49, "unit": "%"}]}, {"smiles": "COc1cc2c(cc1OC)CC(=O)N(CCC[N+](C)(Cc1ccc3ccc(O)c(Br)c3n1)C[C@H]1Cc3cc(OC)c(OC)cc31)CC2.CS(=O)(=O)[O-]", "note": "(stereo not given in full)", "values": [{"measurement": "Activity", "setting": "[1]", "result": "Non-Toxic"}, {"measurement": "Drug uptake", "setting": "[20]", "result": "Active"}, {"measurement": "Activity", "setting": "[13]", "result": 0.051}, {"measurement": "inhibition (INH)", "setting": "[14]", "result": 49, "unit": "%"}, {"measurement": "Activity", "setting": "[16]", "result": 0.041}, {"measurement": "Activity", "setting": "[17]", "result": 0.091}, {"measurement": "solubility", "setting": "[18]", "result": 550, "unit": "µM"}, {"measurement": "Drug uptake", "setting": "[21]", "result": "Active"}, {"measurement": "inhibition (INH)", "setting": "[19]", "result": 51, "unit": "%"}]}, {"smiles": "COc1cc2c(cc1OC)CC(=O)N(CCCN(C)C[C@H]1Cc3cc(OC)c(OC)cc31)CC2", "values": [{"measurement": "inhibition", "setting": "[22]", "result": "Active"}]}]}
